Reference: ChEMBL document CHEMBL4699431, “Design and synthesis of substituted (1-(benzyl)-1H-1,2,3-triazol-4-yl)(piperazin-1-yl)methanone conjugates: study on their apoptosis inducing ability and tubulin polymerization inhibition” (RSC Med Chem, 2020)
Active and inactive are the calls of the source. No cut-off for these calls is given here.

How the values were obtained:
[1] = tested on: BT-474; experiment: Cytotoxicity against human BT-474 cells assessed as reduction in cell viability incubated for 48 hrs by MTT assay; assay type: functional, cell-based; conditions: BT-474, 48 h
How it was run: (§1)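 Cells plated at 3000-4500 per well and treated after 24 h. DMSO stocks (20 mM) were diluted in medium to final DMSO <0.1%, twofold series […], 48 h. MTT (0.5 mg/mL) was added for 4 h, formazan dissolved in DMSO, absorbance read at 570 nm.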

[2] = tested on: NCI-H460; experiment: Cytotoxicity against human NCI-H460 cells assessed as reduction in cell viability incubated for 48 hrs by MTT assay; assay type: functional, cell-based; conditions: NCI-H460, 48 h; how it was run: as §1
[3] = tested on: BT-474; experiment: Induction of morphological changes in human BT-474 cells assessed as […] incubated for 48 hrs by phase-contrast microscope method; assay type: functional, cell-based; conditions: dose microM 0.5-2.5, time 48.0 hrs
How it was run: (§2)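 Plated at 5×10^4 cells/well, dosed after 24 h at 0.5, 1 and 2.5 μM. After 48 h, morphology was examined and photographed under phase-contrast microscopy.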

[4] = tested on: BT-474; experiment: Induction of morphological changes in human BT-474 cells assessed as cell shrinkage incubated for 48 hrs by phase-contrast microscope method; assay type: functional, cell-based; conditions: dose microM 0.5-2.5, time 48.0 hrs; how it was run: as §2
[5] = tested on: BT-474; experiment: Induction of apoptosis in human BT-474 cells assessed as non-uniform distribution of chromatin incubated for 48 hrs by acridine orange/ethidium bromide double staining-based fluorescence microscopic analysis; assay type: functional, cell-based; conditions: dose microM 0.5-2.5, time 48.0 hrs
How it was run: (§3)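 Plated at 5×10^4 cells/well, treated after 24 h and held 48 h at 37 °C, 5% CO₂. Acridine orange and ethidium bromide (10 µg/mL each) added in equal volumes, then cells viewed by fluorescence microscopy at 200x.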

[6] = tested on: BT-474; experiment: Cell cycle arrest in human BT-474 cells assessed as increase in accumulation in G1 phase at 2.5 uM by propidium iodide staining based flow cytometry(reference value: 4.06%); assay type: functional
How it was run: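 Seeded at 1 x 10⁵ cells/well, after 24 h serum-starved 6 h to synchronize, then returned to FBS-containing medium and treated at 0.5, 1 and 2.5 μM. Harvested cells were PBS-washed, fixed in ice-cold 70% ethanol, stained with propidium iodide (50 μg/mL) plus RNase A for 20 min at 37 °C in the dark. About 10,000 events analysed by flow cytometry.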

[7] = tested on: BT-474; experiment: Induction of mitochondrial membrane potential loss in human BT-474 cells assessed as depolarized cell population (P2) at 2.5 uM incubated for 48 hrs by JC1 staining based flow cytometry (reference value: 0.48 %); assay type: functional
How it was run: (§4)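 Cells (1x10⁶/mL) adhered overnight, then exposed to 0.5, 1 and 2.5 μM for 48 h. Collected, PBS-washed, incubated with JC-1 dye (1 μM) for 30 min at 37 °C, washed twice, trypsinized, centrifuged and read by flow cytometry.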

[8] = tested on: BT-474; experiment: Induction of apoptosis in human BT-474 cells assessed as chromatin condensation incubated for 48 hrs by acridine orange/ethidium bromide double staining-based fluorescence microscopic analysis; assay type: functional, cell-based; conditions: dose microM 0.5-2.5, time 48.0 hrs; how it was run: as §3
[9] = tested on: BT-474; experiment: Induction of mitochondrial membrane potential loss in human BT-474 cells assessed as depolarized cell population (P1) at 0.5 uM incubated for 48 hrs by JC1 staining based flow cytometry (reference value: 98.09 %); assay type: functional; how it was run: as §4
[10] = tested on: BT-474; experiment: Induction of mitochondrial membrane potential loss in human BT-474 cells assessed as depolarized cell population (P1) at 1 uM incubated for 48 hrs by JC1 staining based flow cytometry (reference value: 98.09 %); assay type: functional; how it was run: as §4

O=C(c1cn(Cc2cccc(Oc3ccccc3)c2)nn1)N1CCN(S(=O)(=O)c2ccc(Br)cc2)CC1
IC50 [1]: 0.99 µM | IC50 [2]: 4.88 µM | Activity [3]: Active | Activity [4]: Active | Activity [5]: Dose-dependent effect | Activity [6]: 11.3% | Activity [7]: 89.84% | Activity [8]: Dose-dependent effect | Activity [9]: 50.26% | Activity [10]: 41.46%
